Compound activity as filed in PubChem.
L929 necroptosis = blocks zVAD induced death of L929 cells | L929 zVAD necroptosis rescue, ATP luminescence, 24 h; with zVAD 60 µM | viability rescue, % at 10 µM | hit rate 0.38% among 220,000 | AID 1377;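 active means activation, scaled between plate controls, above about 75%, limit read from the data; inactive means activation under that limit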;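 further: 0% = zVAD with DMSO and 100% = DMSO alone without zVAD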
TNF death inh = inhibitors of TNF-alpha induced necroptosis in Jurkat FADD-/- cells. activation (protection from cell death), % at 10 µM. Jurkat FADD-/- TNF necroptosis rescue, ATP luminescence, 24 h; 0 = TNF only, 100 = no-TNF cells. AID 463075. hit rate 0.068% among 220,000;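 active means activation, meaning protection from cell death, of at least 50% relative to plate controls; inactive means activation below 50%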;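 further: necroptosis triggered by 40 ng/mL TNF-alpha added together with compound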
Pf gamet viab = P. falciparum stage V gametocyte viability inhibition | P. falciparum stage V gametocytes, ATP luminescence, 24 h | inhibition, % at 10.9 µM | hit rate 0.065% among 150,000;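 active means inhibition above the mean plus 3 SD of compounds within the control limits, set per campaign, cut at about 38% in these data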;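 further: 0% = DMSO wells and 100% = medium only without gametocytes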
Mdm2 ligase inh = blocks human Mdm2 ubiquitin ligase activity; cell-based MDM2 ubiquitination luciferase reporter, 2 h; 0 = plate control, 100 = twice control, blank-subtracted; signal enhancement, % at 5 µM; hit rate 0.11% among 210,000;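 active means signal enhancement of 30% or more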;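 further: luminescence tracks abundance of the self-degrading MDM2-luciferase fusion protein; higher signal means inhibition of MDM2 E3 ligase activity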
Target sequence (Q00987 whole entry, looked up, the tested form may be a part): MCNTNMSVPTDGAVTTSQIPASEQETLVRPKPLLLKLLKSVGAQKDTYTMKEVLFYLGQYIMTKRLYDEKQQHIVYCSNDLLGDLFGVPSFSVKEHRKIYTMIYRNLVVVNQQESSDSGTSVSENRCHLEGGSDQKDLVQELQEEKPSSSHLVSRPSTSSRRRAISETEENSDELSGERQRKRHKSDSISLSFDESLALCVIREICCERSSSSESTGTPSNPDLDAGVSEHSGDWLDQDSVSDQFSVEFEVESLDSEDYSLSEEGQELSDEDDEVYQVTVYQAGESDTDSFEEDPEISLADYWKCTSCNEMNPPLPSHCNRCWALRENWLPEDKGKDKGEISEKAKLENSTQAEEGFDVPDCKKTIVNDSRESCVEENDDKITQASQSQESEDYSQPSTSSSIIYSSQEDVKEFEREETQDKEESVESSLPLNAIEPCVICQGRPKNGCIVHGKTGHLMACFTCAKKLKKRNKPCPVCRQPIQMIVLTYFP
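Test system: mammalian cells stably expressing self-ubiquitinating, self-degrading MDM2 E3–luciferase fusion; Amount: 2000 cells in each well; Medium: DMEM; Schedule: 4 h settle plus 2 h compound, 37 °C; Technique: SteadyLite luciferase luminescence after 15 min room-temperature reagent incubation; Benchmarks: plate control and blank wells.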
Wee1 stabilizer = blocks degradation of human Wee1 kinase. HeLa Luc-Wee1K328M stability, luciferase luminescence; 100% = proteasome inhibitor MG132 effect. reporter increase, % at 5 µM. hit rate 1.2% among 220,000. AID 1321;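 active means activation above the mean of all tested compounds plus 3 SD, set per screening run, cut at about 8.8% in these data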;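 further: cells exposed to compound for 20 h before luminescence read; 0% = DMSO alone and 100% = MG132 at 30 µM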
zVAD necrop conf = confirmed blocker of zVAD induced death in L929 cells. shares compounds with L929 necroptosis. L929 zVAD-induced necroptosis rescue, ATP luminescence, 24 h. activation (protection from necroptosis), % at 10 µM. hit rate 16% among 760. AID 463117;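 active means mean protection from necroptosis of at least 50% over duplicate tests; inactive means mean protection below 50%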;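 further: 0% = cells with zVAD alone and 100% = vehicle cells without zVAD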
* marks the source's active call; other numbers are inactive results. A selection: hits, their analogues and other compounds. The true share with any hit is near 1.6%.

`CC(C)Nc1nnc(SCC(=O)Nc2ccc3c(c2)C(=O)c2ccccc2C3=O)s1` gave L929 necroptosis 81*, TNF death inh 2, Mdm2 ligase inh -11, Wee1 stabilizer 6 and zVAD necrop conf 45.
COc1cccc(C(=O)Nc2ccc(NC(=O)c3cc4ccccc4o3)c(OC)c2)c1 was read as Pf gamet viab 13.
For COc1ccc(CNS(=O)(=O)c2ccc(F)c(C(=O)Nc3ccccc3OC)c2)cc1 the results were L929 necroptosis 2, TNF death inh 1, Mdm2 ligase inh 2 and Wee1 stabilizer -1.
COC(=O)c1[nH]c2cc(OC)c(OC)cc2c1NC(=O)c1cccc(OC)c1 was read as L929 necroptosis 2, TNF death inh -11 and Wee1 stabilizer -2.
Screening CCN(CC)S(=O)(=O)c1ccc(NC(=O)C2CCCO2)cc1 (centres undefined) returned L929 necroptosis 0, TNF death inh 0, Pf gamet viab -29, Mdm2 ligase inh -15 and Wee1 stabilizer 1.
For O=C1CC(/C=C/c2ccc(Cl)cc2)=Nc2ccccc2N1 the results were L929 necroptosis 77*, TNF death inh -1, Pf gamet viab -16, Mdm2 ligase inh -16, Wee1 stabilizer 3 and zVAD necrop conf 1.
Cc1cccc(C(=O)NC2CCN(CC(=O)NCc3cccs3)CC2)c1 was read as L929 necroptosis -1, TNF death inh 1, Pf gamet viab 8, Mdm2 ligase inh -19 and Wee1 stabilizer 0.
O=C(COC(=O)c1cc(S(=O)(=O)N2CCOCC2)c(Cl)cc1Cl)Nc1ncc(C(F)(F)F)cc1Cl was read as L929 necroptosis 0, TNF death inh -1 and Wee1 stabilizer -1.
For COc1ccc(C)cc1S(=O)(=O)N(C)CC(=O)NC1CCCCCC1 the results were L929 necroptosis 3, TNF death inh 1, Pf gamet viab 4, Mdm2 ligase inh -12 and Wee1 stabilizer 0.
Screening CCCc1cc(C(=O)Nc2nccs2)cs1 returned L929 necroptosis 99*, TNF death inh 38, Pf gamet viab 4, Mdm2 ligase inh -32, Wee1 stabilizer 1 and zVAD necrop conf 80*.
`COC(=O)c1ccc(NC(=O)CSC2=NCCN2)cc1` gave L929 necroptosis 92*, TNF death inh -8, Pf gamet viab -1, Mdm2 ligase inh -9, Wee1 stabilizer -2 and zVAD necrop conf 12.
For O=Cc1ccc(-c2ccc([N+](=O)[O-])cc2Cl)o1 the results were L929 necroptosis 2, TNF death inh 0, Pf gamet viab -19, Mdm2 ligase inh -12 and Wee1 stabilizer 1.
Oc1c(Br)cc(C2N=C(c3ccccc3)NO2)cc1Br (centres undefined) was read as L929 necroptosis 80*, TNF death inh 0, Pf gamet viab -2, Mdm2 ligase inh -4, Wee1 stabilizer 1 and zVAD necrop conf 4.
Screening CCCC(=O)OCCNc1cc(SCCC(=O)OC)c2nonc2c1[N+](=O)[O-] returned L929 necroptosis 0, TNF death inh 0, Mdm2 ligase inh -16 and Wee1 stabilizer 1.
O=C1NCC(O)=C1C=Nc1ccccc1O was read as L929 necroptosis 77*, TNF death inh 14, Pf gamet viab -6, Mdm2 ligase inh -14, Wee1 stabilizer 0 and zVAD necrop conf 7.
COc1ccc(NC(=O)Nc2ccccn2)cc1OC was read as L929 necroptosis 76*, TNF death inh 8, Pf gamet viab -10, Mdm2 ligase inh -7, Wee1 stabilizer 0 and zVAD necrop conf 35.
O=C(CCCCn1c(=O)[nH]c2ccsc2c1=O)NCC1CCCO1 (centres undefined) was read as L929 necroptosis 6, TNF death inh 2, Pf gamet viab 11, Mdm2 ligase inh -15 and Wee1 stabilizer -1.
For CCOc1cc(/C=C/C(=O)c2ccc(O)cc2)ccc1OCC(=O)N(C)C the results were L929 necroptosis 105*, TNF death inh 8, Pf gamet viab -4, Mdm2 ligase inh -16, Wee1 stabilizer -1 and zVAD necrop conf 25.
Screening CCOC(=O)/C=C1\Nc2ccccc2OC1=O returned L929 necroptosis 94*, TNF death inh 10, Pf gamet viab -15, Mdm2 ligase inh -9, Wee1 stabilizer -1 and zVAD necrop conf 3.
For COc1ccc(/C=C/C=C2\N=C(SC)SC2=O)cc1 the results were L929 necroptosis 0, TNF death inh -2, Mdm2 ligase inh -4 and Wee1 stabilizer 0.
Screening O=[N+]([O-])c1cccc(CSc2nc3ccccc3[nH]2)c1 returned L929 necroptosis 1, TNF death inh 2, Pf gamet viab 14, Mdm2 ligase inh -10 and Wee1 stabilizer -1.
Screening Cc1ccc2[nH]c3c(c2c1)CCc1cn[nH]c1-3 returned L929 necroptosis 89*, TNF death inh 92*, Mdm2 ligase inh 10, Wee1 stabilizer 2 and zVAD necrop conf 80*.
Screening COc1ccc(/C=N/NC(=O)C(=O)Nc2ccccn2)cc1OC returned L929 necroptosis 1, TNF death inh 0, Mdm2 ligase inh -1 and Wee1 stabilizer 0.
`CC(C)C(=O)Nc1nc2ccc(S(C)(=O)=O)cc2s1` gave L929 necroptosis 84*, TNF death inh -10, Pf gamet viab -19, Mdm2 ligase inh -10, Wee1 stabilizer -3 and zVAD necrop conf 9.
For Cc1cccc(OCCCC(=O)Nc2nccs2)c1 the results were L929 necroptosis 89*, TNF death inh 9, Wee1 stabilizer 0 and zVAD necrop conf 3.
`O=C(c1ccco1)N1CCN(C(=O)c2ccc(COc3ccc4c(c3)CCC4)o2)CC1` gave L929 necroptosis 83*, TNF death inh -1, Pf gamet viab -5, Wee1 stabilizer 6 and zVAD necrop conf 34.
For CCOc1ccc(NC(=O)Nc2ccc3nsnc3c2)cc1 the results were L929 necroptosis 81*, TNF death inh -1, Pf gamet viab 12, Mdm2 ligase inh -2, Wee1 stabilizer -4 and zVAD necrop conf 1.
For O=c1[nH][nH]cc1C=Nc1ccccc1O the results were L929 necroptosis 75*, TNF death inh 8, Mdm2 ligase inh -7, Wee1 stabilizer -1 and zVAD necrop conf 13.
`COCC(=O)n1nc(-c2ccccc2)nc1NCc1cccs1` gave L929 necroptosis 82*, TNF death inh 3, Pf gamet viab -16, Mdm2 ligase inh 5, Wee1 stabilizer 14* and zVAD necrop conf 18.
For COc1ccc(/C=C/C(=O)c2ccccc2O)cc1 the results were L929 necroptosis 0, TNF death inh -2 and Wee1 stabilizer 4.
